Assay results as given in publication PMC5154386 (Journal of medicinal chemistry, 2015).
Converted amounts (≈) assume the structure as drawn.

Assays:
[1] = test system: murine red blood cells (mRBCs); assay: Hemolytic assay; assay type: cell-based, mouse; settings: for hemolysis: at higher concentrations
Procedure, shortened: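 Hemolysis was measured on murine red blood cells exposed to the test compounds. Gramicidin, amphotericin B and the parent aminoglycoside were run as comparators.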

[2] = test system: A549 cell line; assay: Mammalian cell cytotoxicity assay; assay type: cell-based
[3] = test system: BEAS-2B cell line; assay: Mammalian cell cytotoxicity assay; assay type: cell-based
[4] = test system: S. aureus ATCC 29213 (V); assay: Antibacterial MIC determination; assay type: cell-based; settings: Staphylococcus aureus, ATCC29213
Procedure, shortened: (§1)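 MICs in μg/mL against a panel of 11 Gram-positive strains (including MRSA strains and VRE) and six Gram-negative strains. The panel held strains both susceptible and resistant to the parent aminoglycoside, each coded by a roman numeral. Each determination was run at least in duplicate.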

[5] = test system: S. aureus NRS385 (USA 300) (VIII); assay: Antibacterial MIC determination; assay type: cell-based; settings: Staphylococcus aureus, NRS385|USA300
Procedure, shortened: as §1

[6] = test system: Aspergillus nidulans ATCC 38163 (H); assay: Antifungal MIC determination; assay type: cell-based; settings: Aspergillus nidulans (strain H)
[7] = test system: various yeast strains and filamentous fungi; assay: Antifungal MIC, summary over the fungal strains tested; assay type: cell-based, Candida and Aspergillus species; settings: for MIC values, range: range over the fungal strains tested; for MIC of sulfone relative to MIC of corresponding thioether: collection of fungal strains, generally
[8] = test system: various yeast strains (C. albicans); assay: In vitro combination study with POS, summary over yeast strains; assay type: cell-based; settings: for lowering of the MIC value by POS: in combination with POS; for FICI values, range: with POS, all tested fungal strains (except 3d against strain A)
Procedure, shortened: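 Posaconazole was tested in combination with the test compound against yeast strains, both azole-resistant and azole-susceptible. FICI = (MIC of A in combination / MIC of A alone) + (MIC of B in combination / MIC of B alone). FICI ≤ 0.5 was scored synergy, 0.5 < FICI < 4 no interaction, and FICI ≥ 4 antagonism.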

[9] = test system: C. albicans ATCC 10231 (strain A); assay: Spontaneous frequency of resistance; assay type: cell-based
[10] = test system: C. albicans ATCC 64124 (strain B); assay: Time-kill assay; assay type: cell-based; settings: for time-kill activity at subinhibitory concentration: 1/2 MIC, 24 h period; for time to complete fungal cell death: at MIC
[11] = test system: MRSA (III); assay: Antibacterial MIC determination; assay type: cell-based; settings: Staphylococcus aureus
Procedure, shortened: as §1

[12] = test system: S. aureus NRS383 (USA 200) (VII); assay: Antibacterial MIC determination; assay type: cell-based; settings: Staphylococcus aureus, NRS383|USA200
Procedure, shortened: as §1

[13] = test system: AAC(3), AAC(2′), and AAC(6′); assay: TLC assessment of modification by AACs alone and together; assay type: biochemical; settings: for modification by three AACs used simultaneously (TLC): AAC(3), AAC(2′) and AAC(6′) simultaneously
[14] = test system: Pythium insidiosum; settings: in vitro; cited from earlier work
[15] = cited from earlier work
[16] = test system: E. coli MC1061 (XIV); assay: Antibacterial MIC determination; assay type: cell-based; settings: Escherichia coli
Procedure, shortened: as §1

[17] = test system: K. pneumoniae ATCC 27736 (XV); assay: Antibacterial MIC determination; assay type: cell-based; settings: Klebsiella pneumoniae, ATCC27736
Procedure, shortened: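 MIC in μg/mL against a panel of Gram-positive and Gram-negative strains that includes strains susceptible and resistant to the parent aminoglycoside; each determination done at least in duplicate.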

[18] = test system: tested Gram-positive bacteria; assay: Antibacterial MIC, summary over the Gram-positive panel; assay type: cell-based; settings: iv
Procedure, shortened: as §1

[19] = test system: Gram-negative bacterial strains tested; assay: Antibacterial MIC, summary over the Gram-negative panel; assay type: cell-based
[20] = at 50× MIC, MIC as in combination with POS

Question: For `CCCCCCCCSC[C@@H]1O[C@@H](O[C@@H]2[C@@H](O)[C@H](O[C@@H]3O[C@@H](CN)[C@H](O)[C@@H](O)[C@@H]3N)[C@@H](N)C[C@H]2N)[C@@H](O)[C@H](N)[C@H]1O` [Compound 3a], which hemolysis [1] is on record?
Answer: little to no hemolysis

Question: What about the toxicity [2] of the same compound?
Answer: little to no toxicity

Question: And the toxicity [3]?
Answer: little to no toxicity

Question: For `CCCCCCCCCCSC[C@@H]1O[C@@H](O[C@@H]2[C@@H](O)[C@H](O[C@@H]3O[C@@H](CN)[C@H](O)[C@@H](O)[C@@H]3N)[C@@H](N)C[C@H]2N)[C@@H](O)[C@H](N)[C@H]1O` [Compound 3b], which MIC [4] is on record?
Answer: 16 to 32 µg/mL (≈ 25 to 50 µM)

Question: And the MIC [5]?
Answer: 32 to 64 µg/mL (≈ 50 to 100 µM)

Question: And the hemolysis [1]?
Answer: little to no hemolysis

Question: And the toxicity [2]?
Answer: little to no toxicity

Question: What about the toxicity [3] of the same compound?
Answer: little to no toxicity

Question: Which results are given for `CCCCCCCCCCCCSC[C@@H]1O[C@@H](O[C@@H]2[C@@H](O)[C@H](O[C@@H]3O[C@@H](CN)[C@H](O)[C@@H](O)[C@@H]3N)[C@@H](N)C[C@H]2N)[C@@H](O)[C@H](N)[C@H]1O` [Compound 3c]?
Answer: times better than KANB [6]: 64 times; MIC values, range [7]: ≤1.95 to 31.2 µg/mL; lowering of the MIC value by POS [8]: 4–16 fold; FICI values, range [8]: 0.07 to 0.31; mutants ([9]; 3c (8 μg/mL) and POS (0.25 μg/mL), 96 h incubation): 24 colonies; spontaneous frequency rate of resistance ([9]; combination of 3c and POS): 2.4 × 10^−7; time-kill activity at subinhibitory concentration [10]: fungistatic activity; time to complete fungal cell death [10]: 24 h; mRBCs lysed ([1]; 50× MIC, MIC as in combination with POS): 60%; less hemolytic than AmB [1, 20]: ~ 30%; less hemolytic than gramicidin [1, 20]: ~ 20%

Question: With `CCCCCCCCCCCCCCSC[C@@H]1O[C@@H](O[C@@H]2[C@@H](O)[C@H](O[C@@H]3O[C@@H](CN)[C@H](O)[C@@H](O)[C@@H]3N)[C@@H](N)C[C@H]2N)[C@@H](O)[C@H](N)[C@H]1O` [Compound 3d] as the compound, how does the MIC [11] read?
Answer: 32 to 64 µg/mL (≈ 46 to 92 µM)

Question: What about the MIC [12] of the same compound?
Answer: 8 to 16 µg/mL (≈ 11.5 to 23 µM)

Question: And the MIC [5]?
Answer: 16 to 32 µg/mL (≈ 23 to 46 µM)

Question: And the “modification by three AACs used simultaneously (TLC)” value [13]?
Answer: only the 3-monoacetylated product was obtained

Question: And the “MIC values, range” value [7]?
Answer: ≤1.95 to 15.6 µg/mL

Question: And the “lowering of the MIC value by POS” value [8]?
Answer: 2–8 fold

Question: And the “FICI values, range” value [8]?
Answer: 0.07 to 0.31

Question: And the “time-kill activity at subinhibitory concentration” value [10]?
Answer: fungistatic activity

Question: And the “time to complete fungal cell death” value [10]?
Answer: 12 h

Question: With `CCCCCCCCCCCCCCCCSC[C@@H]1O[C@@H](O[C@@H]2[C@@H](O)[C@H](O[C@@H]3O[C@@H](CN)[C@H](O)[C@@H](O)[C@@H]3N)[C@@H](N)C[C@H]2N)[C@@H](O)[C@H](N)[C@H]1O` [Compound 3e] as the compound, how does the “times better than FLC” value [6] read?
Answer: 32 times

Question: And the “times better than KANB” value [6]?
Answer: 64 times

Question: And the “MIC values, range” value [7]?
Answer: 1.95 to 3.9 µg/mL

Question: What about the “times more effective than KANB” value ([7]; several of the tested yeast strains) of the same compound?
Answer: 32 times

Question: For `CCCCCCCCCCCCS(=O)(=O)C[C@@H]1O[C@@H](O[C@@H]2[C@@H](O)[C@H](O[C@@H]3O[C@@H](CN)[C@H](O)[C@@H](O)[C@@H]3N)[C@@H](N)C[C@H]2N)[C@@H](O)[C@H](N)[C@H]1O` [Compound 4c], which “MIC of sulfone relative to MIC of corresponding thioether” value [7] is on record?
Answer: ≤ 2 fold dilution

Question: Which “MIC of sulfone relative to MIC of corresponding thioether” value [7] does the source give for `CCCCCCCCCCCCCCS(=O)(=O)C[C@@H]1O[C@@H](O[C@@H]2[C@@H](O)[C@H](O[C@@H]3O[C@@H](CN)[C@H](O)[C@@H](O)[C@@H]3N)[C@@H](N)C[C@H]2N)[C@@H](O)[C@H](N)[C@H]1O` [Compound 4d] here?
Answer: ≤ 2 fold dilution

Question: With `CNC(C)C1CCC(N)C(OC2C(N)CC(N)C(OC3OCC(C)(O)C(NC)C3O)C2O)O1` (stereo not shown) [GEN, gentamicin] as the compound, how does the “concentration displaying antifungal activity (antifungal MIC)” value [14] read?
Answer: 64 µg/mL

Question: What about the safe serum concentration [15] of the same compound?
Answer: 30 to 40 µg/mL

Question: Which MIC [16] does the source give for `NC[C@H]1O[C@H](O[C@H]2[C@H](O)[C@@H](O[C@H]3O[C@H](CO)[C@@H](O)[C@H](N)[C@H]3O)[C@H](N)C[C@@H]2N)[C@H](O)[C@@H](O)[C@@H]1O` [KANA, kanamycin A] here?
Answer: 8 to 16 µg/mL (≈ 16.5 to 33 µM)

Question: What about the MIC [17] of the same compound?
Answer: 16 to 32 µg/mL (≈ 33 to 66 µM)

Question: And the MIC [18]?
Answer: > 128 µg/mL

Question: What does the source list for `NC[C@H]1O[C@H](O[C@H]2[C@H](O)[C@@H](O[C@H]3O[C@H](CO)[C@@H](O)[C@H](N)[C@H]3O)[C@H](N)C[C@@H]2N)[C@H](N)[C@@H](O)[C@@H]1O` [KANB, kanamycin B, reference compound]?
Answer: MIC [19]: ≤ 16 µg/mL; modification by three AACs used simultaneously (TLC) [13]: converted to a diacetylated adduct; modification by a single AAC (TLC) ([13]; individually subjected to AAC(3), AAC(2′), or AAC(6′) overnight): completely converted to its corresponding monoacetylated product; hemolysis [1]: little to no hemolysis; toxicity [2]: little to no toxicity; toxicity [3]: little to no toxicity

Question: Which “concentration displaying antifungal activity (antifungal MIC)” value [14] does the source give for `NC[C@@H]1O[C@H](O[C@H]2[C@@H](O)[C@H](O[C@@H]3[C@@H](O)[C@H](N)C[C@H](N)[C@H]3O[C@H]3O[C@H](CN)[C@@H](O)[C@H](O)[C@H]3N)O[C@@H]2CO)[C@H](N)[C@@H](O)[C@@H]1O` [NEO, neomycin B] here?
Answer: 64 µg/mL

Question: Which results are given for `NC[C@@H]1O[C@H](O[C@H]2[C@@H](O)[C@H](O[C@@H]3[C@@H](O)[C@H](N)C[C@H](N)[C@H]3O[C@H]3O[C@H](CO)[C@@H](O)[C@H](O)[C@H]3N)O[C@@H]2CO)[C@H](N)[C@@H](O)[C@@H]1O` [PAR, paromomycin]?
Answer: concentration displaying antifungal activity (antifungal MIC) [14]: 64 µg/mL; safe serum concentration [15]: 30 to 40 µg/mL

Question: Which “reduction of the MIC values of POS” value ([8]; in the presence of 3c) does the source give for `CC[C@@H]([C@H](C)O)n1ncn(-c2ccc(N3CCN(c4ccc(OC[C@@H]5CO[C@@](Cn6cncn6)(c6ccc(F)cc6F)C5)cc4)CC3)cc2)c1=O` [POS, posaconazole, reference compound] here?
Answer: 16–64 fold

Question: And the “reduction of the MIC values of POS” value ([8]; in the presence of 3d)?
Answer: 16–32 fold

Question: What does the source list for `[H]/N=C(/N)N[C@H]1[C@H](O)[C@@H](O)[C@H](O[C@@H]2O[C@@H](C)[C@](O)(C=O)[C@H]2O[C@@H]2O[C@@H](CO)[C@H](O)[C@@H](O)[C@@H]2NC)[C@@H](N/C(N)=N\[H])[C@@H]1O` [STR, streptomycin]?
Answer: concentration displaying antifungal activity (antifungal MIC) [14]: 64 µg/mL; safe serum concentration [15]: 30 to 40 µg/mL
